ChEMBL document CHEMBL1148766, “Design, synthesis, and evaluation of orally active benzimidazoles and benzoxazoles as vascular endothelial growth factor-2 receptor tyrosine kinase inhibitors” (J Med Chem, 2007)

Key:
[1] = biological target: T1, Vascular endothelial growth factor receptor 2 (Homo sapiens, UniProt P35968); experiment: Inhibition of KDR phosphorylation; format: functional
[2] = Clearance in Sprague-Dawley rat at 1 mg/kg, iv; format: ADME, organism-based; design: dose 1 mg/kg, route intravenous; settings: in vivo
Outline: (§1)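 Male Sprague-Dawley rats, n = 3, given 1 mg/kg as a DMSO solution into the femoral vein. Serial jugular-vein blood samples were taken into heparinized tubes over 12-24 h. Parameters were derived by noncompartmental analysis.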

[3] = Oral bioavailability in Sprague-Dawley rat at 10 mg/kg, po; format: ADME, organism-based; settings: in vivo
Outline: (§2)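 Male Sprague-Dawley rats were dosed either into the femoral vein at 1 mg/kg in DMSO (n = 3) or by oral gavage at 10 mg/kg as an Ora-Plus suspension, pH 2.0-2.2 with methanesulfonic acid (n = 2). Serial jugular-vein blood was taken into heparinized tubes over 12-24 h. Parameters were derived by noncompartmental analysis.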

[4] = Half life in Sprague-Dawley rat at 1 mg/kg, iv or 10 mg/kg po; format: ADME, organism-based; settings: in vivo; outline: as §2
[5] = Volume of distribution at steady state in Sprague-Dawley rat at 1 mg/kg, iv; format: ADME, organism-based; design: dose 1 mg/kg, route intravenous; settings: in vivo, read-out: Vdss; outline: as §1
[6] = biological target: T1, Vascular endothelial growth factor receptor 2; experiment: Selectivity for VEGF-stimulated HUVEC cell proliferation over FGF-induced HUVEC cell proliferation; format: functional, cell-based
Outline: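 HUVECs seeded at 3000/well in DMEM with 10% FBS, 22 h, then preincubated 2 h with compound serial dilutions. Stimulated with 50 ng/mL VEGF or 20 ng/mL bFGF for 72 h at 37 °C, 5% CO₂. Cells washed, frozen, then quantified with CyQuant dye. IC50s from four-parameter logistic fit; ratio of FGF over VEGF IC50.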

[7] = Oral bioavailability in Sprague-Dawley rat at 3 mg/kg, po; format: ADME, organism-based; settings: in vivo
Outline: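 Male Sprague-Dawley rats given 3 mg/kg by oral gavage as an Ora-Plus suspension adjusted to pH 2.0-2.2 with methanesulfonic acid. Serial jugular-vein blood was taken into heparinized tubes over 12-24 h. Noncompartmental analysis.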

T1 sequence (P35968 whole entry): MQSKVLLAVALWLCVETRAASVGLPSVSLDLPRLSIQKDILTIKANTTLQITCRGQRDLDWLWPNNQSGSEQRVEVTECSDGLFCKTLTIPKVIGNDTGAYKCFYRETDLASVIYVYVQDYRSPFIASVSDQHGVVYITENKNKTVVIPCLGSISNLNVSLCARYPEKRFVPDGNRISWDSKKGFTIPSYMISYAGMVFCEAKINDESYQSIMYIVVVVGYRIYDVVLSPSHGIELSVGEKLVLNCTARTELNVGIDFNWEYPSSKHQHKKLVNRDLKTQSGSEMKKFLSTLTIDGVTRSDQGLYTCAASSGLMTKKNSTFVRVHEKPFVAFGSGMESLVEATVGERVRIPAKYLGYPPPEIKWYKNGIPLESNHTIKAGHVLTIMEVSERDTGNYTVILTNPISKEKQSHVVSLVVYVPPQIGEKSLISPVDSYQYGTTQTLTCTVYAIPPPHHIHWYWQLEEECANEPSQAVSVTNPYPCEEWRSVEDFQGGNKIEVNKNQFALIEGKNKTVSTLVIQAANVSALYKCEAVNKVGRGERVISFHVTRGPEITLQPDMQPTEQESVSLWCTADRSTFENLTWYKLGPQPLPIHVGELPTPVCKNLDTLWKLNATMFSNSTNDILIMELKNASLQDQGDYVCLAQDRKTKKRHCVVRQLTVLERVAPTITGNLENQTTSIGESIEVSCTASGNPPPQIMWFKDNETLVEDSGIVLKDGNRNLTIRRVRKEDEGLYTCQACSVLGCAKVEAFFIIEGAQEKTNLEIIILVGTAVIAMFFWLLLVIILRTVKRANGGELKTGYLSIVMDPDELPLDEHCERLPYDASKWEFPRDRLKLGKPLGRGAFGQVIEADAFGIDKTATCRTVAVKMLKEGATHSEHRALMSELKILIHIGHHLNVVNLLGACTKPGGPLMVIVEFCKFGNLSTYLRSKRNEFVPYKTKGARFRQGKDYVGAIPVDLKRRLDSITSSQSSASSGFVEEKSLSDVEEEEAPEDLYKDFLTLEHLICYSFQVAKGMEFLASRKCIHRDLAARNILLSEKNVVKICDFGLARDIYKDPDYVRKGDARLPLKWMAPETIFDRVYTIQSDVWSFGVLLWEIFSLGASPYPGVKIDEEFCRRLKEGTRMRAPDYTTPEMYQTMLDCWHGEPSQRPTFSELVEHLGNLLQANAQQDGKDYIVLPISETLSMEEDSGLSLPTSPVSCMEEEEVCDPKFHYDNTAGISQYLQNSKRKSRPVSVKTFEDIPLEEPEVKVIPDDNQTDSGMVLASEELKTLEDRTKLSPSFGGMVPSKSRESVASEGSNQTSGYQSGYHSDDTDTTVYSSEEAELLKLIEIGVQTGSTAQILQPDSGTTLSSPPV

Row | SMILES | Ki [1] | other results
1 | CNC(=O)c1cc(Oc2ccc3oc(Nc4ccc(Cl)c(OCC5CCNCC5)c4)nc3c2)ccn1 | 3 nM | 
2 | CNC(=O)c1cc(Oc2ccc3[nH]c(Nc4ccc(Cl)c(CN5CCN(C)CC5)c4)nc3c2)ccn1 | 3.9 nM | 
3 | CCN(CC)CCOc1cc(Nc2nc3cc(Oc4ccnc(C(=O)NC)c4)ccc3o2)ccc1Cl | 5 nM | 
4 | CN1CCN(Cc2cc(Nc3nc4cc(Oc5ccnc6ccccc56)ccc4o3)ccc2Cl)CC1 | 3.6 nM | 
5 | CNC(=O)c1cc(Oc2ccc3[nH]c(Nc4cc(OCCN5CCCC5)cc(C(F)(F)F)c4)nc3c2)ccn1 | 287 nM | 
6 | CSc1nccc(Oc2ccc3[nH]c(Nc4ccc(Cl)c(CN5CCN(C)CC5)c4)nc3c2)n1 | 128 nM | 
7 | CNC(=O)c1cc(Oc2cc(F)c3oc(Nc4ccc(Cl)c(OC[C@@H]5CCCN5C)c4)nc3c2)ccn1 | 3 nM | 
8 | CN1CCCC1COc1cc(Nc2nc3cc(Oc4ccnc5[nH]ccc45)ccc3o2)ccc1Cl (single isomer, unassigned) | 1.6 nM | clearance [2]: 20.7 mL/min/kg; bioavailability [3]: 17%; half-life [4]: 2.87 h; Vd [5]: 5.02 L/kg
9 | CN1CCN(Cc2cc(Nc3nc4ccc(Oc5ccnc6[nH]ccc56)cc4[nH]3)ccc2Cl)CC1 | 3 nM | 
10 | FC(F)(F)c1cc(Nc2nc3ccc(Oc4ccnc5[nH]ccc45)cc3[nH]2)ccc1Cl | 48 nM | 
11 | COc1cc2ncnc(Oc3ccc4oc(Nc5ccc(Cl)c(OC[C@@H]6CCCN6C)c5)nc4c3)c2cc1OC | 0.5 nM | Ratio IC50 [6]: 10; clearance [2]: 14.8 mL/min/kg; bioavailability [3]: 60%; half-life [4]: 6.14 h; Vd [5]: 6.88 L/kg
12 | CNC(=O)c1cc(Oc2ccc3oc(Nc4ccc(Cl)cc4)nc3c2)ccn1 | 12 nM | 
13 | CNC(=O)c1cc(Oc2ccc3oc(Nc4ccc(Cl)c(OC[C@@H]5CCCN5C)c4)nc3c2)ccn1 |  | bioavailability [7]: 40%; clearance [2]: 56.7 mL/min/kg; half-life [4]: 1.8 h; Vd [5]: 8.4 L/kg
14 | CNC(=O)c1cc(Oc2ccc3c(c2)nc(Nc2ccc(Cl)c(CN4CCN(C)CC4)c2)n3C)ccn1 | 10 nM | 
15 | CNC(=O)c1cc(Oc2ccc3[nH]c(Nc4ccc(C(F)(F)F)c(OC[C@H]5CCCN5C)c4)nc3c2)ccn1 | 2 nM | 
16 | CNC(=O)c1cc(Oc2ccc3[nH]c(Nc4ccc(C(F)(F)C(F)(F)F)c(OC[C@H]5CCCN5C)c4)nc3c2)ccn1 | 9 nM | 
17 | CNc1nccc(Oc2ccc3[nH]c(Nc4ccc(Cl)c(CN5CCN(C)CC5)c4)nc3c2)n1 | 40 nM | 
18 | CNC(=O)c1cc(Oc2ccc3oc(Nc4ccc(Cl)c(OCCN(C)C)c4)nc3c2)ccn1 | 4 nM | 

Row | SMILES | Ki [1] | other results
19 | CNC(=O)c1cc(Oc2ccc3[nH]c(Nc4ccc(C(F)(F)F)c(OCCN(C)C)c4)nc3c2)ccn1 | 3 nM | 
20 | COc1cc2ncnc(Oc3ccc4[nH]c(Nc5ccc(Cl)cc5)nc4c3)c2cc1OC | 8 nM | 
21 | CN1CCN(Cc2cc(Nc3nc4cc(Oc5ccnc6[nH]ccc56)ccc4o3)ccc2Cl)CC1 | 2 nM | 
22 | CNC(=O)c1cc(Oc2cc(Cl)c3oc(Nc4ccc(Cl)c(CN5CCN(C)CC5)c4)nc3c2)ccn1 | 10 nM | 
23 | CN1CCN(Cc2cc(Nc3nc4cc(Oc5ccnc6ccccc56)cc(Cl)c4o3)ccc2Cl)CC1 | 2 nM | 
24 | CNc1nccc(Oc2ccc3oc(Nc4ccc(Cl)c(CN5CCN(C)CC5)c4)nc3c2)n1 | 25 nM | 
25 | FC(F)(F)c1cc(Nc2nc3cc(Oc4ccncc4)ccc3[nH]2)ccc1Cl | 160 nM | 
26 | CNC(=O)c1cc(Oc2ccc3oc(Nc4ccc(Cl)c(CN5CCN(C)CC5)c4)nc3c2)ccn1 | 4 nM | 
27 | CN1CCC[C@H]1COc1cc(Nc2nc3cc(Oc4ccnc(C(N)=O)c4)ccc3o2)ccc1Cl | 3 nM | 
28 | COc1cc2nccc(Oc3ccc4oc(Nc5ccc(Cl)c(CN6CCN(C)CC6)c5)nc4c3)c2cc1OC | 0.5 nM | Ratio IC50 [6]: 10; clearance [2]: 27.2 mL/min/kg; bioavailability [3]: 67%; half-life [4]: 5.53 h; Vd [5]: 12.1 L/kg
29 | CN1CCN(Cc2cc(Nc3nc4cc(Oc5ccnc6ccccc56)ccc4[nH]3)ccc2Cl)CC1 | 2 nM | 
30 | COc1cc2nccc(Oc3ccc4[nH]c(Nc5ccc(Cl)c(CN6CCN(C)CC6)c5)nc4c3)c2cc1OC | 0.2 nM | 
31 | CN1CCN(Cc2cc(Nc3nc4ccc(Oc5ncnc6[nH]ccc56)cc4[nH]3)ccc2Cl)CC1 | 17 nM | 
32 | CNc1cc(Oc2ccc3oc(Nc4ccc(Cl)c(CN5CCN(C)CC5)c4)nc3c2)ncn1 | 20 nM | 
33 | COc1cc2nccc(Oc3ccc4oc(Nc5ccc(Cl)c(OC[C@@H]6CCCN6C)c5)nc4c3)c2cc1OC | 0.5 nM | 
34 | CNC(=O)c1cc(Oc2ccc3oc(Nc4ccc(Cl)c(CN5CCOCC5)c4)nc3c2)ccn1 | 4 nM | 
35 | CN1CCC[C@@H]1COc1cc(Nc2nc3cc(Oc4ccnc5ccccc45)ccc3[nH]2)ccc1C(F)(F)F | 1 nM | clearance [2]: 16.7 mL/min/kg; bioavailability [3]: 24%; half-life [4]: 4.8 h; Vd [5]: 5.8 L/kg
